Data on four molecules can be found in PMC8246884 (Journal of Medical Virology, 2020).

Series [1] deals with HCV. To be noted: cited from earlier work.
Series [2] is described as follows: Plasma pharmacokinetics on Day 14. The conditions noted are these: Day 14, coadministered with CDI‐31244. Format: in vivo, human. The procedure, abridged:
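Treatment-naïve adults with chronic genotype 1 HCV and no cirrhosis took oral drugs once daily for 2 weeks: a nucleotide/NS5A inhibitor combination tablet (400 mg/100 mg) plus a non-nucleoside inhibitor, 400 mg as capsules. Plasma was sampled before the first dose on Day 1 and at 0, 1, 2, 4, 6, 8, 12 and 24 h after the Day 14 dose. Validated LC-MS/MS; per-patient non-compartmental Cmax, Cmin, tmax, AUC0–24; descriptive statistics.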

Consider `COc1c(-c2ccc3cc(NS(C)(=O)=O)ccc3c2)cc(-n2ccc(=O)[nH]c2=O)cc1C(C)(C)C` [dasabuvir], for which, in series [1], the “HCV RNA viral load reduction” value is 0.95 log10. On to `CC(C)OC(=O)[C@H](C)N[P@](=O)(OC[C@H]1O[C@@H](n2ccc(=O)[nH]c2=O)[C@](C)(F)[C@@H]1O)Oc1ccccc1` [sofosbuvir], for which the Exposure entry in series [2] is listed as “consistent with reported values”. Turning to `COC[C@H]1C[C@@H](c2ncc(-c3ccc4c(c3)COc3cc5c(ccc6nc([C@@H]7CC[C@H](C)N7C(=O)[C@@H](NC(=O)OC)C(C)C)[nH]c65)cc3-4)[nH]2)N(C(=O)[C@H](NC(=O)OC)c2ccccc2)C1` [velpatasvir], in series [2], the Exposure result is “consistent with reported values”. Consider `C[C@@]1(F)[C@H](O)[C@@H](CO)O[C@H]1n1ccc(=O)[nH]c1=O` [GS‐331007], for which, in series [2], the Exposure entry is listed as “consistent with reported values”.
